Bioassay records deposited in PubChem BioAssay by several laboratories.
Most compounds without a hit are left out; they make up all but 3.4% or so of the library.
VIM-2 inh – VIM-2 metallo-beta-lactamase inhibitors, primary screen, biochemical, epi-absorbance readout, Pseudomonas aeruginosa enzyme | purified VIM-2, nitrocefin hydrolysis, epi-absorbance fluorescence | inhibition, % at 5.6 µM | hit rate 0.89% among 290,000 | AID 1527, 2009;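 active = inhibition above the mean of all tested compounds plus 3 SD, cutoff set per screening run, cut at about 7.5% in these data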;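 also: red hydrolysis product quenches plate fluorescence so inhibitors raise well fluorescence; 0% = enzyme with DMSO and 100% = DMSO without enzyme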
MEKK3 PB1 HTS – modulators of MEKK3-MEK5 PB1 binding, primary screen, biochemical, wildtype MEKK3, multiplex bead flow cytometry, Alexa488-MEK5; hit rate 1.4% among 290,000; bead-based flow cytometry, Alexa488-MEK5 binding to MEKK3; actives lie on both sides; 0 = blocked by unlabeled MEK5, 100 = vehicle; binding response (% of control), % at 10 µM; AID 1529, 2009; Mitogen-activated protein kinase kinase kinase 3 (Homo sapiens), Q99759;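 active = binding response more than 3 SD above or below the average of its plate-row segment, actives on both sides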;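 also: Alexa488 bead fluorescence after subtracting the streptavidin-only scavenger bead signal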
Target sequence (Q99759 whole entry, looked up): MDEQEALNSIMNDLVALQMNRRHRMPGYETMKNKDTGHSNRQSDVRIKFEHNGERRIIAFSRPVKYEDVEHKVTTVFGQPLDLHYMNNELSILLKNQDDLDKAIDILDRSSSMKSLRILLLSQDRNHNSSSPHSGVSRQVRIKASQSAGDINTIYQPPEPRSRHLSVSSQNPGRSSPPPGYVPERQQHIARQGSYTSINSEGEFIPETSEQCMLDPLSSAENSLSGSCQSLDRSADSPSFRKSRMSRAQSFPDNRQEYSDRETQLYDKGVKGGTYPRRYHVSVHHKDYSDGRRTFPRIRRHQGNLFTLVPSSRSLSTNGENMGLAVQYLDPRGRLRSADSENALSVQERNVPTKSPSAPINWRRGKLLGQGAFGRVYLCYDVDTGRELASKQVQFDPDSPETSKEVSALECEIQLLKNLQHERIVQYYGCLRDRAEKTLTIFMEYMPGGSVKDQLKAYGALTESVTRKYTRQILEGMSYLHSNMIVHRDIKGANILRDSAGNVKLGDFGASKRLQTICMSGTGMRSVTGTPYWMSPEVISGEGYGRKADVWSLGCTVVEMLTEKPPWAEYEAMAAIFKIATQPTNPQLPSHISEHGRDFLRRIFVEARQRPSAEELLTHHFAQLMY
MEKK2mut PB1 HTS – MEK5 binding signal on mutant MEKK2 PB1, primary screen, biochemical, multiplex bead flow cytometry, Alexa488-MEK5. Alexa488-MEK5 binding to MEKK2 mutant. percent response, % at 10 µM. hit rate 0.35% among 290,000. AID 1530, 2009; in the data active = percent response above about 24%, passing the limit was not always enough
IMP-1 inhibitor – IMP-1 metallo-beta-lactamase inhibitors, primary screen, biochemical, epi-absorbance readout, Pseudomonas aeruginosa enzyme | metallo-beta-lactamase IMP-1 (Pseudomonas aeruginosa) | purified IMP-1, nitrocefin hydrolysis, epi-absorbance fluorescence | inhibition, % at 5.6 µM | hit rate 0.45% among 290,000 | AID 1556, 2009;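 active = inhibition above the mean plus 3 SD of all compounds in the same screening run, cut at about 4.5% in these data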;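 also: 0% = IMP-1 with DMSO and 100% = DMSO wells lacking enzyme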
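System: Purified recombinant IMP-1 metallo-beta-lactamase enzyme | Measured by: Fluorescence quenching readout, ex 480/em 530 nm | Replication: Singlicate | Incubation: 15 min preincubation plus 25 min reaction at 25 °C | Evaluation: Percent inhibition from optical density relative to buffer-blank wells | Benchmarks: DMSO with and without IMP-1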
MEKK2 WT-MEK5 – modulators of MEK5 binding to wildtype MEKK2, primary screen, biochemical, multiplex bead flow cytometry, Alexa488-MEK5; hit rate 1.1% among 290,000; binding response (% of control), % at 10 µM; Alexa488-MEK5 binding to MEKK2 WT; actives lie on both sides; in the data active = binding response below about 67% or above about 130%
The depositor's hits bear a star; . = no result shown; [ ] = another dose, or the depositor's remark.

SMILES | VIM-2 inh | MEKK3 PB1 HTS | MEKK2mut PB1 HTS | IMP-1 inhibitor | MEKK2 WT-MEK5
CC(=O)c1ccc(N2CCN(C(=S)Nc3ccccc3C(F)(F)F)CC2)cc1 | 2.2 | 99.0 | 1.0 | -2.9 | 101.0
CC(=O)c1cn(Cc2ccccc2)c(=O)[nH]c1=O | 0.1 | 93.0 | -4.0 | -3.9 | 95.0
Cc1cc(C)n2c(Br)c(CSc3nc4ccccc4o3)nc2n1 | 9.9* | 102.0 | -5.0 | 2.0 | 98.0
CC1=CC2=C(OC1N(C)C)c1cccc3cccc(c13)C2=O (stereo not drawn) | 3.4 | 94.0 | 0.0 | 7.3* | 86.0
O=C(/C=C/c1cccc2ccccc12)c1ccncc1 | 0.7 | 96.0 | -2.0 | -1.9 | 95.0
C(=Nc1cccc2c(N=Cc3ccco3)cccc12)c1ccco1 | -1.1 | 93.0 | -3.0 | 16.2* | 91.0
Cc1[nH]n(C(N)=S)c(=O)c1C(c1ccccc1)C(C#N)C#N (stereo not drawn) | -6.2 | 101.0 | 3.0 | -2.6 | 104.0
COc1ccc(CC(=O)NC2CCN(CC(=O)Nc3ccc4c(c3)OCCO4)CC2)cc1OC | -4.4 | 98.0 | 1.0 | 12.0* | 100.0
CC(=O)NS(=O)(=O)c1ccc2c(c1)C(=O)c1cc(S(=O)(=O)NC(C)=O)ccc1-2 | 2.5 | 98.0 | -3.0 | 1.8 | -8.0*
CC1(C)CC(=O)/C(=C(\O)Cc2ccccc2)C(=NCCCCCC(=O)O)C1 | -0.7 | 106.0 | 20.0 | -3.2 | 105.0
Cc1ccc(C(=O)Nc2nc(=O)n(C(=O)C3CC3)s2)cc1 | -3.1 | 96.0 | -6.0 | -2.4 | 93.0
CC(C)(C)c1cc(C(c2cccnc2)N2CCN(CCO)CC2)cc(C(C)(C)C)c1O (stereo not drawn) | -5.5 | 101.0 | 3.0 | -3.3 | 98.0
CCn1c(SCC(=O)O)nnc1-c1cc2c(C)nn(-c3ccccc3)c2s1 | 10.2* | 100.0 | 4.0 | -3.0 | 100.0
CCCC(c1nnnn1CCOC)N1CCN(Cc2ccccc2)CC1 (stereo not drawn) | -3.5 | 108.0 | 2.0 | -4.7 | 100.0
Cc1cccc(NC2=NC(C)(C)N=C(N)N2)c1 | -2.0 | 110.0 | -6.0 | -0.9 | 99.0
CCOC(=O)CNc1nc(OCC#N)nc(N2CCOCC2)n1 | -1.6 | 104.0 | 5.0 | 20.0* | 106.0
NC(=O)C1=C[C@@H](c2csc3ccccc23)C[C@@H](OCCCCO)O1 | 2.9 | 94.0 | 3.0 | 6.3* | 92.0
Cc1ccc(N(C(=O)Cn2nnc3ccccc32)C(C(=O)NCc2ccco2)c2cccnc2)cc1 (stereo not drawn) | -3.5 | 110.0 | 11.0 | -3.7 | 111.0
COc1cc(/C=N/n2c(=S)[nH]nc(C)c2=O)cc([N+](=O)[O-])c1O | -2.2 | 103.0 | 5.0 | -3.9 | 101.0
CN(C)c1ccc(NC(=O)CN2CCC(NC(=O)C3CCCCC3)CC2)cc1 | -3.0 | 103.0 | 30.0* | -2.0 | 137.0*
CCn1c(=O)c2sccc2n2c(CCCC(=O)N3CCN(c4ccccn4)CC3)nnc12 | 8.8* | 101.0 | -8.0 | -0.4 | 99.0
CC(=O)Nc1ccc(NC(=O)CC2Nc3cccc4cccc(c34)NC2=O)cc1 (stereo not drawn) | 0.4 | . | . | -1.7 | .
CCn1c(NCc2cc(Cl)ccc2O)nc2ccccc21 | -2.2 | 85.0 | -18.0 | -1.8 | 89.0
COc1ccc(CCN2C(=O)c3cccnc3C2=O)cc1OC | -2.5 | 108.0 | 6.0 | -2.0 | 110.0
CCOC(=O)c1c(C)n(C)c2ccc(OCC(O)CN3CCCCCC3)cc12 (stereo not drawn) | 7.3 | 101.0 | 13.0 | -0.5 | 111.0
SMILES | VIM-2 inh | MEKK3 PB1 HTS | MEKK2mut PB1 HTS | IMP-1 inhibitor | MEKK2 WT-MEK5
CCOc1ccc(NC(=O)COc2nsnc2N2CCCCC2)cc1 | -0.5 | 89.0 | -6.0 | 1.8 | 88.0
CC1(C)CC(=O)c2cc(OCC(=O)NCCCN3CCN(c4ccccc4F)CC3)ccc2O1 | -2.7 | 101.0 | 9.0 | -3.8 | 109.0
O=C(O)c1ccc(Oc2ccc(C(F)(F)F)cn2)cc1 | -1.1 | 91.0 | -9.0 | -1.4 | 84.0
COCC(C)n1c(SCC(=O)NC(=O)Nc2ccc3c(c2)OCCO3)nc2ccccc2c1=O (stereo not drawn) | -1.2 | 98.0 | 0.0 | 5.5* | 95.0
COc1ccccc1/C=C/CN1CCC(n2nccc2NC(=O)CCc2ccccc2)CC1 | -1.8 | 103.0 | 11.0 | -2.1 | 138.0*
COc1ccc(C(=O)c2sc(Nc3ccccc3)c(C(=O)Nc3ccc(OC)c(OC)c3)c2N)cc1 | -6.9 | 93.0 | -13.0 | -4.3 | 81.0
COC(=O)c1nn(-c2cccc(C)c2)c2nnc(Cc3ccccc3)c(=O)n12 | -1.2 | 100.0 | 2.0 | -1.9 | 94.0
O=C(CCS(=O)(=O)c1ccc(Br)cc1)NCc1ccco1 | -1.5 | 103.0 | -1.0 | 19.9* | 103.0
O=c1nc(N/N=C/c2ccccn2)cn[nH]1 | -2.9 | 3.0*[inhibitor] | -18.0 | -1.2 | 4.0*[inhibitor]
CC(C)c1ccc2c(c1)CCC1C(C)(CN)CCCC21C (stereo not drawn) | -1.3 | 36.0*[inhibitor] | 25.0* | -0.6 | 155.0*
CCn1c(C)c(C)c2cc(C(=O)NCCCN3CCCC3)ccc21 | 0.5 | 104.0 | 14.0 | -1.3 | 144.0*
CCOC(=O)c1cc(-c2ccccc2)sc1NC(=O)C(C)C | -0.7 | 93.0 | -6.0 | -1.7 | 88.0
CSc1nc2sc3c(c2c2nncn12)CCC3 | 10.7* | 108.0 | 2.0 | -1.3 | 108.0
O=C(CCc1ccccc1)Nc1ccnn1C1CCN(C/C=C/c2ccccc2)CC1 | -3.6 | 108.0 | 27.0* | 1.1 | 126.0
O=C(O)c1cc(C(=O)O)cc(-c2ccc(/C=c3/sc4nc5ccccc5n4c3=O)o2)c1 | -2.1 | 71.0*[inhibitor] | -37.0 | -2.4 | 61.0*[inhibitor]
CCOC(=O)c1ccc(N2CN(C3CCCCC3)CNC2=S)cc1 | -0.4 | 89.0 | -4.0 | 7.2* | 93.0
COc1cccc(Nc2cc(C)nc3nc(C)nn23)c1 | 10.8* | 102.0 | 4.0 | -0.6 | 105.0
O=C(Nc1nnc(-c2ccc(F)cc2)o1)c1ccc(S(=O)(=O)N2CCOCC2)cc1 | -2.8 | 106.0 | 6.0 | -1.7 | 107.0
O=C(O)c1cc([N+](=O)[O-])ccc1NCc1ccccc1Cl | 11.3* | 101.0 | 5.0 | -2.6 | 102.0
Cc1ccccc1C(=O)N=c1c(C#N)cc2c(=O)n3cccc(C)c3nc2n1Cc1ccco1 | 0.5 | . | . | -1.9 | .
COc1ccc(/C=C2\N=C(SC)NC2=O)cc1 | -2.7 | 104.0 | 6.0 | -6.5 | 102.0
CCCCC1=CC2=C(c3ccco3)C(=O)C(C)(OC(=O)c3ccc(OC)cc3)C(=O)C2=CN1Cc1ccccc1 (stereo not drawn) | . | 105.0 | 1.0 | . | 101.0
COCCn1c(=N)c(S(=O)(=O)c2ccc(F)cc2)cc2c(=O)n3cccc(C)c3nc21 | 8.9* | 102.0 | 1.0 | -2.7 | 103.0
